Measured values taken from ChEMBL document CHEMBL1148681, “Synthesis and evaluation of (2-phenethyl-2H-1,2,3-triazol-4-yl)(phenyl)methanones as Kv1.5 channel blockers for the treatment of atrial fibrillation” (Bioorg Med Chem Lett, 2006).
Active and inactive are the calls of the source. No cut-off for these calls is given here.

What was measured:
[1] = molecular target: T1, Potassium voltage-gated channel subfamily A member 5 (Homo sapiens, UniProt P22460); experiment: Blockade of Kv1.5 channel expressed in LTK cells at 1 uM by patch clamp method; assay type: functional, cell-based
Outline: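 Whole-cell patch clamp on Ltk- cells overexpressing Kv1.5, cultured 24–72 h and induced with dexamethasone for 24 h. Pipette solution was KCl/K2ATP/K4BAPTA/MgCl2/Hepes at pH 7.2; bath was NaCl/KCl/CaCl2/MgCl2/Hepes/glucose at pH 7.4. Cells were held at −70 mV and stepped to +60 mV for 1 s at 0.2 Hz. Current at pulse end was compared to control at 1 uM inhibitor.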

[2] = molecular target: T1, Potassium voltage-gated channel subfamily A member 5; experiment: Blockade of Kv1.5 channel expressed in LTK cells by patch clamp method; assay type: functional, cell-based
Outline: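 Dexamethasone-induced (24 h) Ltk- cells expressing Kv1.5 were recorded by series-resistance-compensated whole-cell patch clamp, with 1 s steps from −70 to +60 mV at 0.2 Hz (pH 7.2 pipette, pH 7.4 bath). After control currents stabilized, inhibitor was perfused at rising concentrations, each to maximal block. IC50 was obtained by nonlinear regression.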

[3] = tested on: Sus scrofa; experiment: Increase in atrial effective refractory period in pig at 30 mg/kg after 15 mins; assay type: functional, Cardiac atrium
[4] = molecular target: Voltage-gated inwardly rectifying potassium channel KCNH2 (Homo sapiens, UniProt Q12809); experiment: Inhibition of hERG; assay type: toxicity
[5] = molecular target: Voltage-gated L-type calcium channel (Homo sapiens, UniProt Q13936+Q13698+Q01668+O60840); experiment: Inhibition of L type calcium channel; assay type: protein assay
[6] = molecular target: Potassium voltage-gated channel subfamily A member 3 (Homo sapiens) (UniProt P22001); experiment: Inhibition of Kv1.3 channel
[7] = tested on: Sus scrofa; experiment: Effect on ventricular effective refractory period in pig at 30 mg/kg after 15 mins; assay type: functional, organism-based; parameters: dose 30 mg/kg; conditions: Cardiac ventricle

T1 sequence (P22460 whole entry): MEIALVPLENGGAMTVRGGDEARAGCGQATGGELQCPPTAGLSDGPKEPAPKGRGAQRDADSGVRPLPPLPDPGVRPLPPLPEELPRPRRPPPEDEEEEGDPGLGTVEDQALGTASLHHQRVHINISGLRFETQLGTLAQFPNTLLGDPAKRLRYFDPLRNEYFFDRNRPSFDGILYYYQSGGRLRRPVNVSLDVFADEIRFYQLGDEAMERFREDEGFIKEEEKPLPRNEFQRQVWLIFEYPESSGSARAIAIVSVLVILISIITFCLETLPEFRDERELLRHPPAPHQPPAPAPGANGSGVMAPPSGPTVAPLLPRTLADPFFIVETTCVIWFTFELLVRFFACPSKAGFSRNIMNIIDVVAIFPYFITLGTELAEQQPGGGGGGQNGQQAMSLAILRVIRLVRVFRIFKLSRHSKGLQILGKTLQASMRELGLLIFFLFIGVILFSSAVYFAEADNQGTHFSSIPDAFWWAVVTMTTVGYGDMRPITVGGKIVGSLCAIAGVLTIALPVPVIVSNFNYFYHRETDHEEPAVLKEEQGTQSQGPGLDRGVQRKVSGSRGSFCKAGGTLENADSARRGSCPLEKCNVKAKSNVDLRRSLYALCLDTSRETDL
Chain of Voltage-gated inwardly rectifying potassium channel KCNH2 (Q12809 whole entry): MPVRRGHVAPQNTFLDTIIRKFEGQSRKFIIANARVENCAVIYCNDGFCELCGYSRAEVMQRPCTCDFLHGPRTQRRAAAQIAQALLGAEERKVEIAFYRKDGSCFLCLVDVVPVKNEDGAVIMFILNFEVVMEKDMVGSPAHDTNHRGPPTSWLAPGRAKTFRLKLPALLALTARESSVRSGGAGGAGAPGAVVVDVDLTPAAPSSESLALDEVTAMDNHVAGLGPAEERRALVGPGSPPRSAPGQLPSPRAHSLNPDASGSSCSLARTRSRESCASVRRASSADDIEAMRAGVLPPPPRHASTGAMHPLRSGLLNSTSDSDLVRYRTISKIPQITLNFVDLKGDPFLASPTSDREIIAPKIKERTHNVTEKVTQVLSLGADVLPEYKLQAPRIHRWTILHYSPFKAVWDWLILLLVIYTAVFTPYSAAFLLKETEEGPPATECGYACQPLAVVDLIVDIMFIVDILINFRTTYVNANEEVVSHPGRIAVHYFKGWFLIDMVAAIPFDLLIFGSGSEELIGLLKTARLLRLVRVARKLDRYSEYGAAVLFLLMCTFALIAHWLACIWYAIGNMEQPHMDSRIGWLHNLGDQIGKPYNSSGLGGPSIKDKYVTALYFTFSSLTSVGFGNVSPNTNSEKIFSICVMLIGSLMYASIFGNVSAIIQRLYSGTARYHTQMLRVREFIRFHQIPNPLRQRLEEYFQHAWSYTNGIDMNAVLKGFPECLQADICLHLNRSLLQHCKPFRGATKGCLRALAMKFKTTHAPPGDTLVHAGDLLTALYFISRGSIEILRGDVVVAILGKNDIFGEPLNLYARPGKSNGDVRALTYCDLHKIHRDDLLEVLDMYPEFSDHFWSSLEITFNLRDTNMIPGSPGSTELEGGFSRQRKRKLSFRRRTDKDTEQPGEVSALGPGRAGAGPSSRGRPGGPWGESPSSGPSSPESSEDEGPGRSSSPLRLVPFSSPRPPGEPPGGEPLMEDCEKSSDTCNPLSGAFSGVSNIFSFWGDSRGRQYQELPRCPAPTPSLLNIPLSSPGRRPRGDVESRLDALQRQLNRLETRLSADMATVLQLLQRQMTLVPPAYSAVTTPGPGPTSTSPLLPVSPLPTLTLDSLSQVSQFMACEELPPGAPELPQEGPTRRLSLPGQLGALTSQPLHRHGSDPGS
Chain of Potassium voltage-gated channel subfamily A member 3 (Homo sapiens) (P22001 whole entry): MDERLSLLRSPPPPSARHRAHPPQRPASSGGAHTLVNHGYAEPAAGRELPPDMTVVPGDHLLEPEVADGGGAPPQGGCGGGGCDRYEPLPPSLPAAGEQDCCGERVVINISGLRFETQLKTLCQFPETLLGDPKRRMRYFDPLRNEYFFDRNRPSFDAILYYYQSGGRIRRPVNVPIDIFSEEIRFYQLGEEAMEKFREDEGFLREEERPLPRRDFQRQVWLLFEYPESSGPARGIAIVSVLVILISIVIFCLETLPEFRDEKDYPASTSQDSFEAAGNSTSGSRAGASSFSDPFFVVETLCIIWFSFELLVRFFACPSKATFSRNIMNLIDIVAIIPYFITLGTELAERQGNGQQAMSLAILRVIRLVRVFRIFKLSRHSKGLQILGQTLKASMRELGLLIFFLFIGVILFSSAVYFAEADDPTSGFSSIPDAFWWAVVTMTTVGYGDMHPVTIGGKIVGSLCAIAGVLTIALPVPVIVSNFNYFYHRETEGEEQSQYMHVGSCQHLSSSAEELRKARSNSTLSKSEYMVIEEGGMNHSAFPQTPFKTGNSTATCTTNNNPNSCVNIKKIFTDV

Row | Structure (SMILES) | Activity [1] [%] | further results
1 | CCc1ccc(C(=O)c2cnn(CCc3ccc(OC)cc3)n2)cc1 | 86 | 
2 | COc1ccc(CCN2C(=O)CSC2c2ccc(C)c(C)c2)cc1 (configuration not stated) |  | IC50 [2]: 137 nM
3 | COc1ccc(CCn2ncc(C(=O)c3ccc(Cl)c(Cl)c3)n2)cc1 | 88 | 
4 | COc1ccc(CCn2ncc(C(=O)c3ccc(OC)cc3)n2)cc1 | 84 | 
5 | COc1ccc(CCn2cc(C(=O)c3ccc(C)c(C)c3)nn2)cc1 |  | Activity [2]: inactive
6 | COc1ccc(CCn2ncc(C(=O)c3ccc(C)c(C)c3)n2)cc1 | 90 | Activity [3]: 12%; Activity [4]: > 50 µM; Activity [5]: 26 µM; Activity [6]: 10.1 µM; IC50 [2]: 294 nM; Activity [7]: inactive
7 | COc1ccc(CCn2ncc(C(=O)c3ccccc3Cl)n2)cc1 | 22 | 
8 | COc1ccc(CCn2ncc(C(=O)c3ccc(Cl)cc3)n2)cc1 | 85 | 
9 | COc1ccc(CCn2ncc(C(=O)c3ccc(N(C)C)cc3)n2)cc1 | 99 | 

Further lines, with some results ahead:

Row | Activity [1] [%] | Structure (SMILES) | further results
10 | 97 | COc1ccc(CCn2ncc(C(=O)c3ccc(C(C)C)cc3)n2)cc1 | 
11 | 0 | COc1ccc(CCn2ncc(C(=O)c3ccc(N(C)C)cc3OC)n2)cc1 | 
